In EPA's CvTdb concentration-time database:

Key:
Rat [1] = assay: concentration in plasma after dosing; settings: 18 h; dosed: Primidone; 80 mg/kg; oral; Female; F344
Mouse [2] = assay: concentration in plasma after dosing; settings: 0.25 h; dosed: 2-Hydroxy-4-methoxybenzophenone; 50 mg/kg; iv; Female; B6C3F1
Rat [3] = assay: concentration in plasma after dosing; settings: dosed: 2-Hydroxy-4-methoxybenzophenone, 500 mg/kg, oral, Male, F344
Mouse [4] = assay: concentration in plasma after dosing; settings: 3 h; dosed: 2-Hydroxy-4-methoxybenzophenone; 250 mg/kg; oral; Male; B6C3F1
Rat [5] = assay: concentration in plasma after dosing; settings: 10 min; dosed: 2,4-Dichlorophenoxyacetic acid; 2.0 mg/kg; iv; Male; Sprague-Dawley
Mouse [6] = assay: concentration in plasma after dosing; settings: dosed: 2,4-Dichlorophenoxyacetic acid, 2.0 mg/kg, oral, Male, B6C3F1
Mouse [7] = assay: concentration in plasma after dosing; settings: 5 min; dosed: 2,4-Dichlorophenoxyacetic acid; 2.0 mg/kg; oral; Male; B6C3F1
Mouse [8] = assay: concentration in plasma after dosing; settings: dosed: 2,4-Dichlorophenoxyacetic acid, 5.2 mg/kg, oral, Male, B6C3F1
Rat [9] = assay: concentration in brain after dosing; settings: 6 h; dosed: alpha-Thujone; 50 mg/kg; oral; Female; Harlan Sprague Dawley
Rat [10] = assay: concentration in brain after dosing; settings: 5 min; dosed: alpha-Thujone; 25 mg/kg; oral; Male; Harlan Sprague Dawley
Rat [11] = assay: concentration in plasma after dosing; settings: 3 h; dosed: alpha-Thujone; 25 mg/kg; oral; Female; Harlan Sprague Dawley
human = assay: concentration in urine after dosing; settings: dosed: trichloroethylene, inhalation, duration: 2 hr - 20 min
In short: (§1)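 Sampling and analytical methods are those of each source and frequently went unreported. The concentration-versus-time and amount-versus-time points were compiled from published in vivo toxicokinetic studies and two structured collections. Most were digitised from plot screenshots with WebPlotDigitizer, with others copied from tables, in the reported units.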

dog = assay: concentration in urine after dosing; settings: dosed: trichloroethylene, 100 ppm, inhalation, duration: 6 hr, male, beagle
In short: as §1

Rat [12] = assay: concentration in brain after dosing; settings: 6 h; dosed: Perfluorohexane-1-sulphonic acid – potassium salt; 16 mg/kg; oral; Female; F344
Rat [13] = assay: concentration in liver after dosing; settings: dosed: Perfluorohexane-1-sulphonic acid – potassium salt, 16 mg/kg, oral
Rat [14] = assay: concentration in brain after dosing; settings: 12 h; dosed: Perfluorohexane-1-sulphonic acid – potassium salt; 16 mg/kg; oral; Female; Harlan Sprague Dawley
Rat [15] = assay: concentration in plasma after dosing; settings: dosed: Perfluorohexane-1-sulphonic acid – potassium salt, 4 mg/kg, oral, Male, F344
Rat [16] = assay: concentration in liver after dosing; settings: 6 h; dosed: Perfluorohexane-1-sulphonic acid – potassium salt; 16 mg/kg; oral; Female; Harlan Sprague Dawley
Rat [17] = assay: concentration in plasma after dosing; settings: dosed: Perfluorohexane-1-sulphonic acid – potassium salt, 4 mg/kg, oral, Male, F344; remark: listed apart in the source

CCC1(c2ccccc2)C(=O)NCNC1=O [Primidone]
Settings | concentration in plasma [ng/mL]
Rat [1] | 1600

O=C(c1ccccc1)c1ccc(O)cc1O [2,4-Dihydroxybenzophenone]
Settings | concentration in plasma [ng/mL]
Mouse [2] | 1260
Mouse [4] | 371

Rat [3]
Settings | concentration in plasma [ng/mL]
0.5 h | 236
12 h | 151

O=C(O)COc1ccc(Cl)cc1Cl [2,4-Dichlorophenoxyacetic acid]
Settings | concentration in plasma [ng/mL]
Mouse [7] | 4560
Rat [5] | 13200

concentration in plasma [ng/mL]
Settings | 0.25 h | 0.5 h | 2 h | 2.5 min | 3 h | 4 h | 5 min | 6 h | 10 min
Mouse [6] | 3740 | 8570 | 2400 | 2790 | 929 | – | – | – | 4900
Mouse [8] | 12300 | 19700 | 9630 | – | 13400 | 13300 | 6510 | 4310 | –

CC(C)[C@]12CC(=O)[C@H](C)[C@H]1C2 [alpha-Thujone]
Settings | concentration in brain [ng/g] | concentration in plasma [ng/mL]
Rat [9] | 42.5 | –
Rat [10] | 62.6 | –
Rat [11] | – | 176

OCC(Cl)(Cl)Cl [trichloroethanol]
concentration in urine [mg/kg], human
Settings | 2.667 h | 6.667 h | 10.67 h | 19.67 h
1348 mg | 158 | 161 | 79.7 | 65.3
1681 mg | 125 | 236 | 136 | 131
3907 mg | 186 | 258 | 154 | 168

dog
Settings | concentration in urine [ng/mL]
24 h | 129000
48 h | 115000
72 h | 155000
96 h | 205000
120 h | 154000

O=S(=O)([O-])C(F)(F)C(F)(F)C(F)(F)C(F)(F)C(F)(F)C(F)(F)F.[K+] [Perfluorohexane-1-sulphonic acid – potassium salt]
Settings | concentration in brain [ng/g] | concentration in liver [ng/g]
Rat [12] | 1620 | –
Rat [14] | 1140 | –
Rat [16] | – | 33000

concentration in liver [ng/g], Rat [13]
Settings | 3 h | 6 h | 12 h | 24 h | 48 h | 96 h | 192 h | 528 h | 1200 h
Female, F344 | 67800 | 62400 | 68600 | 58000 | – | – | 47000 | 27600 | –
Female, Harlan Sprague Dawley | 49500 | 49000 | 33300 | 26100 | 14000 | 6030 | 1460 | – | –
Male, Harlan Sprague Dawley | – | – | – | – | – | – | – | – | 14800

concentration in plasma [ng/mL]
Settings | 0.25 h | 1 h | 6 h | 12 h | 528 h | 864 h
Rat [15] | 6180 | – | 68100 | – | 13900 | –
Rat [17] | – | 18800 | – | 32300 | – | 6150
